Source: PubChem BioAssay (several laboratories)
A selection: hits, their analogues and other compounds. The true share with any hit is near 6.4%.
tolC growth inh – growth inhibitors of E. coli tolC mutant, primary screen, strain BW25113 ΔtolC::kan, 384-well; OD615; 65,000 compounds, 2.2% hits; growth inhibition, % at 10 µM (by protocol); AID 573, 2007;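 active = growth inhibition at or above a cutoff equal to the mean over every tested compound plus 3 SD, cut at about 60% in these data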;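 note: growth measured after 20 h incubation at 37 °C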
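Test system: E. coli BW25113 ΔtolC::kan bacteria | Medium: Kanamycin-containing LB broth (50 µg/mL) | Dosing: One dose of 10 µM final | Times: 20 h incubation with compound, 37 °C | Detection: Optical density read at 615 nm | Read-out basis: Percent growth inhibition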
Jurkat tox 60K – cytotoxicity toward Jurkat T cells, primary screen, cytotoxicity control, cell-based, Jurkat E6.1, 60K MLSMR library; inhibition, % at 4 µM; Jurkat E6.1 viability, ATP luminescence, 48 h; 56,000 compounds, 1.2% hits; AID 463, 2006;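 active = inhibition above the mean inhibition of all tested compounds plus 3 SD, cut at about 28% in these data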
E coli WT exp – growth inhibitors of wild-type E. coli, primary screen, strain BW25113, expanded library, OD600 | OD600 absorbance | growth inhibition, % at 100 µM | 98,000 compounds, 0.15% hits | AID 710, 2007;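 active = growth inhibition above about 50% at one test dose, limit read from the data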;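 note: growth measured after 20 h incubation at 37 °C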
Fibroblast inh – antiproliferative effect on LL 47 fibroblasts – human, LL 47 cells, CellTiter-Glo luminescence, primary screen; LL 47 human lung fibroblast viability, ATP luminescence; active compounds read low; viability, % at 10 µM; 85,000 compounds, 1.1% hits; AID 719, 2007;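 active = viability at or below 50% in the single dose screen; inactive = viability above 50%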;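 note: compound exposure lasted 72 h before the ATP readout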
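Material: human lung fibroblast line LL 47, low passage; Evaluation: viability percentage against median untreated-cell control; Buffer or medium: 15% FBS in IMEM; Incubation: 72 h compound exposure at 37 °C after overnight plating; Dosing: 0.1% DMSO in all compound wells; Measured by: CellTiter-Glo luminescence.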
HUVEC prolif 384 – inhibitors of HUVEC proliferation, primary screen, cell-based, 384-well; CellTiter-Glo luminescence, 72 h; active compounds read low; AID 648, 2007; 86,000 compounds, 1.1% hits; viability, % at 10 µM (by protocol);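 active = viability at or below 30%; inactive = viability above 30%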
H69AR growth 86K – proliferation blockers of H69AR lung cancer cells, primary screen, cell-based, human, 86K library; 85,000 compounds, 6% hits; viability, % at 10 µM; H69AR lung tumor viability, ATP luminescence, 72 h; active compounds read low;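 active = viability at or below 40%; inactive = viability above 40%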;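 note: multidrug resistant small cell line overexpressing MRP-1 efflux transporter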
Each line names hits and unclear results; the compound was inactive in the other large screens.

O=C(NCCc1ccccc1)c1c(O)c2cccc3c2n(c1=O)CC3	none
COc1ccc(-c2oc(NC(=O)CSc3ncn[nH]3)c(C#N)c2-c2ccc(OC)cc2)cc1	H69AR growth 86K 29.0 (no result: tolC growth inh, Jurkat tox 60K)
CCCN1C(=O)C(O)(CC(=O)c2ccc3c(c2)OCCO3)c2ccccc21 (centres undefined)	H69AR growth 86K 17
Cc1cc(N2CCCC2)nc(SCC(=O)c2ccccc2)n1	none (no result: tolC growth inh, Jurkat tox 60K, E coli WT exp)
Cc1ccccc1OCCCN1C(=O)C(=O)c2cccc(C)c21	tolC growth inh 100.0, H69AR growth 86K 16.7
c1coc(-c2nc(-c3ccco3)c(-c3ccco3)nc2-c2ccco2)c1	H69AR growth 86K 26.7 (no result: Jurkat tox 60K)
COc1ccc(OCC(=O)OCC(=O)NCc2ccco2)cc1	none (no result: tolC growth inh, Jurkat tox 60K, Fibroblast inh, HUVEC prolif 384, H69AR growth 86K)
CCCn1c(C)nc2c(c1=O)c1nc3ccccc3nc1n2CCc1ccccc1	none (no result: E coli WT exp)
COc1ccc(-c2nc(NC(=O)C3CCN(c4nc5ccccc5o4)CC3)sc2C)cc1	H69AR growth 86K 32
Cc1cc(O)c(C(C[N+](=O)[O-])c2ccc(Cl)cc2)c(=O)o1 (centres undefined)	none (no result: tolC growth inh, Jurkat tox 60K, Fibroblast inh, HUVEC prolif 384, H69AR growth 86K)
COc1ccc(-c2nnn(CC(=O)N(Cc3ccc(F)cc3)C(C(=O)NC3CCCC3)c3ccc(F)cc3)n2)cc1 (centres undefined)	Fibroblast inh 12, H69AR growth 86K 27 (no result: tolC growth inh, Jurkat tox 60K, E coli WT exp)
Fc1ccccc1OCCSc1nnnn1-c1ccccc1	none
CCN(CCNC(=O)C1CCN(S(C)(=O)=O)CC1)c1ccccc1	none
CCCCNC(=O)c1ccccc1C(=O)NCCCC	none
Cc1cccc(-n2c(=O)cc(N3CCN(c4ccc(F)cc4)CC3)[nH]c2=O)c1	none
COc1ccc(NS(=O)(=O)c2ccc3c(c2)n(C)c(=O)n3C)cc1	none (no result: tolC growth inh, Jurkat tox 60K, Fibroblast inh, HUVEC prolif 384, H69AR growth 86K)
CCOC(=O)c1c(C)oc2c1c(C(c1cccnc1)N1CCN(C)CC1)c(O)c1ccccc12 (centres undefined)	HUVEC prolif 384 8.4, H69AR growth 86K 2.1 (no result: E coli WT exp)
c1ccc(Nc2nc(-c3cccs3)cs2)nc1	tolC growth inh 100.0 (no result: Fibroblast inh, HUVEC prolif 384, H69AR growth 86K)
O=C(NC1CCCC1)C(c1c[nH]c2ccccc12)N(C(=O)Cn1nnc(-c2ccc(Cl)cc2)n1)c1ccccc1 (centres undefined)	none (no result: tolC growth inh, Jurkat tox 60K, Fibroblast inh, HUVEC prolif 384, H69AR growth 86K)
COc1ccc(C2CC(c3c(-c4ccccc4)c4cc(Cl)ccc4[nH]c3=O)=NN2S(C)(=O)=O)cc1 (centres undefined)	H69AR growth 86K 14 (no result: tolC growth inh, Jurkat tox 60K)
O=C(NCCSc1c[nH]c2ccccc12)c1ccc(Br)o1	Jurkat tox 60K 38
Cc1cc(NC(=O)COC(=O)c2ccc(NS(=O)(=O)c3ccc(C)c(C)c3)cc2)no1	none (no result: tolC growth inh, Jurkat tox 60K)
Cc1cccc(-c2cc3nc4c(c(N5CCCC(O)C5)n3n2)CCC4)c1 (centres undefined)	none
CC1CCN(S(=O)(=O)c2ccc3c(c2)C(=NO)c2cc(S(=O)(=O)N4CCC(C)CC4)ccc2-3)CC1	Fibroblast inh 2.3, HUVEC prolif 384 2.8, H69AR growth 86K 0.9 (no result: tolC growth inh, Jurkat tox 60K)
COC(=O)c1nnn(-c2nonc2N)c1CN1CCc2ccccc21	H69AR growth 86K 28
CCCCCC(=O)O[C@]1(C(C)=O)CC[C@H]2[C@@H]3CCC4=CC(=O)CC[C@]4(C)[C@H]3CC[C@@]21C	H69AR growth 86K 4.8 (no result: Jurkat tox 60K, E coli WT exp)
O=C(Nc1ccc(C(F)(F)F)cc1)C1CCCN1S(=O)(=O)c1cccc2cccnc12 (centres undefined)	tolC growth inh 76
COc1ccc(-c2nc(C(N)=O)c3[nH]c(=O)n(-c4ccccc4OC)c3n2)c(OC)c1	H69AR growth 86K 31
COc1ccc(CNC(=O)CCn2c(=O)oc3ccccc32)cc1	none
CCOc1ccc(N=c2scc(-c3ccccc3)n2CCO)cc1	none (no result: tolC growth inh, Jurkat tox 60K)
CC(=O)Nc1ccc(OCC(O)CN2CCN(Cc3ccccc3)CC2)cc1 (centres undefined)	none
Cc1ccc(-n2c(C)cc(/C([O-])=C(/C(=S)Nc3ccc(F)c(Cl)c3)[n+]3ccccc3)c2C)cc1	none (no result: tolC growth inh, Jurkat tox 60K, Fibroblast inh, HUVEC prolif 384, H69AR growth 86K)
COc1cccc(C(=O)Nc2cccc(-c3nnc(-c4ccco4)o3)c2)c1	H69AR growth 86K 38 (no result: tolC growth inh, Jurkat tox 60K)
CCOc1cc(-c2cc(-c3ccccc3)nc(N)c2C#N)ccc1O	H69AR growth 86K 22.7 (no result: tolC growth inh, Jurkat tox 60K)
COc1ccc(-c2cc(C(=O)N3CCCc4ccccc43)no2)cc1	tolC growth inh 62.7 (no result: Fibroblast inh, HUVEC prolif 384, H69AR growth 86K)
Cc1cc(/C=N/n2cnnc2)c(C)n1-c1ccccc1	none (no result: tolC growth inh, Jurkat tox 60K)
CCOc1ccc(C(=O)Nc2cc(C)on2)cc1	H69AR growth 86K 36 (no result: Fibroblast inh)
Cc1ccc(S(=O)(=O)N/N=C/c2ccc(C(=O)O)cc2)cc1	none (no result: tolC growth inh, Jurkat tox 60K, Fibroblast inh, HUVEC prolif 384, H69AR growth 86K)
CCOC(=O)c1sc(NC(=O)c2ccc(S(=O)(=O)N(C)C)cc2)cc1C	none (no result: tolC growth inh, Jurkat tox 60K, Fibroblast inh, HUVEC prolif 384, H69AR growth 86K)
COc1cccc(CN2C(=O)C3(C(C#N)=C(N)OC4=C3C(=O)CCC4)c3ccccc32)c1 (centres undefined)	Fibroblast inh 20, HUVEC prolif 384 4.0, H69AR growth 86K 19
Cc1cc(C)nc(N2CCCC(C(=O)NC3CCCC3)C2)n1 (centres undefined)	none
O=C(Cc1cc(=O)[nH]c(=O)[nH]1)NCC1CCCO1 (centres undefined)	none
CCOC(=O)n1c(=O)oc2ccc(Cl)cc21	H69AR growth 86K 38 (no result: tolC growth inh, Jurkat tox 60K, E coli WT exp)
CCCCN(CCCC)C(=S)N/N=C/c1c(C)[nH]n(-c2ccccc2)c1=O	none (no result: tolC growth inh, Jurkat tox 60K, Fibroblast inh, HUVEC prolif 384, H69AR growth 86K)
COC(=O)C1=C(N)Oc2cc(N(C)C)ccc2C1c1ccccc1OC (centres undefined)	Jurkat tox 60K 75 (no result: H69AR growth 86K)
CCOC(=O)N1CCC(NC(=O)c2cnn3c(C(F)(F)F)cc(-c4cccc(OC)c4)nc23)CC1	Fibroblast inh 27 (no result: E coli WT exp)
COc1cccc(C2C(C#N)=C(N)Oc3cc(C)n(Cc4ccccn4)c(=O)c32)c1OC (centres undefined)	none
COC(=O)/C=C/S(=O)(=O)c1ccc(NC(C)=O)cc1	Jurkat tox 60K 70.9, H69AR growth 86K 1.0 (no result: Fibroblast inh)
CC(C)CN=c1cc(-c2ccccc2)oc2ccc(Cl)cc12	none (no result: tolC growth inh, Jurkat tox 60K)
CC1CCCCC1NC(=O)C1CCN(S(=O)(=O)c2ccc(-n3cnnn3)cc2)CC1 (centres undefined)	none (no result: tolC growth inh, Jurkat tox 60K, Fibroblast inh, HUVEC prolif 384, H69AR growth 86K)
CC(C)c1cc(C(=O)NCc2ccco2)no1	none
Cc1cc(=O)oc2c1ccc1oc(/C(=N/O)c3ccccc3)c(C)c12	tolC growth inh 63
CC1(C)Cc2nc3sc4c(SCC(=O)NCc5ccco5)ncnc4c3cc2CO1	Jurkat tox 60K 78, H69AR growth 86K 26
Cc1cc2n(n1)C(c1ccsc1)Nc1ccccc1-2 (centres undefined)	none
CCCc1nc2ccccc2c(=O)n1NC(=O)c1c(O)c2cccc3c2n(c1=O)CCC3	H69AR growth 86K 18.4
CSC1=NCCN1C(=O)c1c(F)cccc1Cl	none
Cc1ccc2nc(-c3ccc(NS(C)(=O)=O)cc3)cc(-c3ccccc3)c2c1	none (no result: tolC growth inh, Jurkat tox 60K, Fibroblast inh, HUVEC prolif 384, H69AR growth 86K)
Cc1cc(NCc2ccccc2)nc(-c2ccccc2O)n1	none
COc1ccccc1C(=O)Nc1nc(-c2ccc(S(=O)(=O)N3CCOCC3)cc2)cs1	Fibroblast inh 22.7 (no result: tolC growth inh, Jurkat tox 60K)
N#CC1=C(N)Oc2n[nH]c(-c3cccs3)c2C1C1CCCCC1 (centres undefined)	H69AR growth 86K 38 (no result: tolC growth inh, Jurkat tox 60K)
Cc1cccc(Nc2nc(-c3cccs3)cs2)n1	none (no result: tolC growth inh, Jurkat tox 60K, E coli WT exp)
